This is a sample that favours compounds with a hit; in the whole collection about 29% have one here.
CYP2C9 inh = blockers of cytochrome P450 2C9 activity – biochemical, luminescence, ADME assay, primary screen | CYP2C9 Supersomes, luciferin-H conversion | AID 777, 2007 | inhibition, % at 5 µM | P11712 | 20% of 96,000 active;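 active = blocking of liver enzyme CYP2C9 beyond about 50% at 5 µM, limit read from the data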
CYP2C9 act = human CYP2C9 activators, primary screen, biochemical, luminescence | Cytochrome P450 2C9 (Homo sapiens), P11712 | recombinant CYP2C9, luciferin-H conversion; active compounds read high; factor 1 = untreated enzyme, 0 = blocked | activation factor at 5 µM | 1.4% of 96,000 active | AID 1024, 2008;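 active = activation factor of 2 or more for CYP2C9 at a 5 µM dose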
CYP2C19 inhib = blockers of cytochrome P450 2C19 activity – biochemical, luminescence, ADME assay, primary screen; AID 778, 2007; inhibition, % at 5 µM; CYP2C19 Supersomes, luciferin-H EGE luminescence, 30 min; 21% of 96,000 active;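 active = CYP2C19 inhibition above a set limit at 5 µM in the primary screen, cut at about 50% in these data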
Target sequence (P33261 whole entry, looked up): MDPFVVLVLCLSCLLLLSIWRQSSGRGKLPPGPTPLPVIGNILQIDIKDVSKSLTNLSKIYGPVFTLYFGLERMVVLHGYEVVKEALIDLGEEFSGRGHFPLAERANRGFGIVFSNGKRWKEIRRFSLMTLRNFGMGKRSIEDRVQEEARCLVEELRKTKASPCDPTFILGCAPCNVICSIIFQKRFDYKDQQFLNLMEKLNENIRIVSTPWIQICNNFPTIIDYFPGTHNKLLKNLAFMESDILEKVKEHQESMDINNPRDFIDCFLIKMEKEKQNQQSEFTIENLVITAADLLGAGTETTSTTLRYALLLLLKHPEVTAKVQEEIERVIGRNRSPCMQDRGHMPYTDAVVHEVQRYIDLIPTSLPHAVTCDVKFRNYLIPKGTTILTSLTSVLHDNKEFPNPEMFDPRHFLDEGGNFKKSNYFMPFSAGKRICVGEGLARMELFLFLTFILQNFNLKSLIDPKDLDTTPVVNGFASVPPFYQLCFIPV
Ecoli tolC = growth inhibitors of E. coli tolC mutant, primary screen, strain BW25113 ΔtolC::kan, 384-well; OD615; growth inhibition, % at 10 µM (by protocol); 2.2% of 65,000 active;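 active = growth inhibition at or above a cutoff equal to the mean over every tested compound plus 3 SD, cut at about 60% in these data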;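 also: growth measured after 20 h incubation at 37 °C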
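Test system – E. coli BW25113 ΔtolC::kan, tolC deletion mutant strain · Detection – OD at 615 nm · Buffer or medium – LB with kanamycin 50 µg/mL · Times – 20 h compound exposure of bacteria at 37 °C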
CYP2C19 activ = human CYP2C19 activators, primary screen, biochemical, luminescence. Cytochrome P450 2C19 (Homo sapiens), P33261. recombinant CYP2C19, luciferin-H EGE luminescence; active compounds read high; 0 = fully inhibited enzyme, 1 = untreated enzyme. 96,000 tested, under 10 active. activation factor at 5 µM;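 active = activation factor of at least 2 at 5 µM in the primary screen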
E coli WT exp = growth inhibitors of wild-type E. coli, primary screen, strain BW25113, expanded library, OD600 | growth inhibition, % at 100 µM | OD600 absorbance | AID 710, 2007 | 0.15% of 98,000 active;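 active = growth inhibition above about 50% at one test dose, limit read from the data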;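 also: growth measured after 20 h incubation at 37 °C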
Each line names hits and unclear results; the compound was inactive in the other large screens.

O=C(CCS(=O)(=O)c1cccc2nsnc12)NC1CCCCC1	none (no result: Ecoli tolC)
Cc1ccc(CC(CC(=O)O)C(=O)NC2CCCCC2)cc1 (stereo not given)	none
COc1ccc(NC(=O)Cc2ccc(Cl)cc2)cc1NC(=O)c1ccco1	CYP2C9 inh 65, CYP2C19 inhib 74
COc1cc(C2CC(=O)Nc3ccccc3S2)cc(OC)c1OC (stereo not given)	CYP2C19 inhib 63.6
O=C(O)C1CCCCC1C(=O)Nc1ccc(F)cc1F (stereo not given)	none (no result: Ecoli tolC)
CCCCNC(=O)C(C#N)c1nc2ccccc2nc1N1CCN(c2ccccc2F)CC1 (stereo not given)	none (no result: CYP2C9 inh, CYP2C9 act, CYP2C19 inhib, CYP2C19 activ)
COc1ccc(-c2cc(CCCC(=O)NCc3ccccn3)no2)cc1	CYP2C9 inh 67, CYP2C19 inhib 56
C=CCN1C(=O)CN=C1Nc1ccc(OC)cc1OC	none
C=CCn1c(SC2CCOC2=O)nc2scc(C3CC3)c2c1=O (stereo not given)	CYP2C9 inh 77, CYP2C19 inhib 83
COC(=O)c1cn(NC(=O)c2cccnc2)c(=O)c2ccccc12	none
COc1ccc(NC(=O)CSc2nc3ccccc3c(=O)n2CCNC(C)=O)cc1	CYP2C9 inh 58, CYP2C19 inhib 94
CCOc1ccc(NC(=O)CSc2nnc(-c3ccccc3Cl)n2Cc2ccco2)cc1	CYP2C9 inh 96, CYP2C19 inhib 86
Clc1ccc(-c2nnsc2SCc2ccccc2)cc1	none (no result: Ecoli tolC)
c1ccc(N2CCN(Cc3nnnn3C3CCCCC3)CC2)cc1	CYP2C9 inh 87.2, CYP2C19 inhib 63.7
CCN(c1ccc(C)c(C)c1)S(=O)(=O)c1ccc2c(c1)CCN2C(=O)CCC(=O)O	CYP2C9 inh 51.5 (no result: Ecoli tolC)
CCOC(=O)c1sc(NC(=O)c2c(C)nn(Cc3ccccc3)c2C)cc1C	Ecoli tolC 71
CCCCNC(=O)c1sc(=S)n(-c2ccccc2OC)c1N	none (no result: Ecoli tolC)
CCOC(=O)C1=C(c2ccccc2)NC(SCC(=O)Nc2ccc(C)cc2)=C(C#N)C1c1ccco1 (stereo not given)	CYP2C9 inh 65
CC(=O)c1cccc(N(C(=O)c2cnccn2)C(C(=O)NCc2ccccc2)c2ccco2)c1 (stereo not given)	CYP2C19 inhib 53 (no result: Ecoli tolC)
CCCNC(=O)c1ccc2nc(-c3ccccc3)c(-c3ccccc3)nc2c1	CYP2C9 inh 51 (no result: Ecoli tolC)
CCOC(=O)C1CCCN(c2c(NCCCN3CCCC(C)C3)c(=O)c2=O)C1 (stereo not given)	none
Nn1c(SCC(=O)Nc2ccc(F)c(F)c2)nnc1C1CCCCC1	none
COc1ccc(CCNC(=O)c2cc3ccccn3n2)c(OC)c1OC	CYP2C19 inhib 75
COc1ccc(CN(Cc2nc3ccccc3c(=O)[nH]2)C(=O)C(C)(C)C)cc1	none
Cc1ccc(S(=O)(=O)N/N=C\C=C\c2ccccc2)cc1	CYP2C9 inh 84 (no result: Ecoli tolC)
CCOC(=O)N1CCN(C(=O)COc2ccccc2Cl)CC1	none (no result: CYP2C9 inh, CYP2C9 act, CYP2C19 inhib, CYP2C19 activ)
CCCc1[nH]c(=O)c(C#N)c2c1CCCC2	none (no result: Ecoli tolC)
Cc1cc2oc(=O)cc(CN3CCN(S(=O)(=O)c4ccc5c(c4)OCCO5)CC3)c2cc1C	CYP2C9 inh 84, CYP2C19 inhib 58
CC12CC(c3ccccc3O1)N(C(=O)c1ccc(Br)o1)C(=O)N2c1ccccc1 (stereo not given)	CYP2C9 inh 62 (no result: Ecoli tolC)
Cc1csc(NC(=O)CCCSc2nc3ccccc3s2)n1	CYP2C9 inh 52, CYP2C19 inhib 88
Cc1ccc(Sc2c(C)[nH]n(C(C)(C)C)c2=O)cc1	CYP2C9 inh 87, CYP2C19 inhib 88
Cc1csc(NC(=O)c2nc3nccc(C)n3n2)n1	none
COC(=O)Cn1cc(C(=O)OC)cc(Br)c1=O	none
COc1ccc(-n2c(SCC(=O)Nc3ccccc3)nnc2-c2ccc(NS(=O)(=O)c3ccc(C)cc3)cc2)cc1	none (no result: Ecoli tolC)
O=C(/C=C/Nc1cccc([N+](=O)[O-])c1)c1cccs1	CYP2C9 inh 70.7 (no result: Ecoli tolC)
C(=N\Nc1nc(-c2ccccc2)cs1)/c1cccs1	none (no result: Ecoli tolC)
COC(=O)C(NC(=O)c1ccco1)(Nc1nc(C)cs1)C(F)(F)F (stereo not given)	none
COc1ccc(CCNc2oc(COc3ccccc3F)nc2C#N)cc1OC	CYP2C9 inh 91, CYP2C19 inhib 96
COc1cc(C(=O)Oc2ccccc2N)cc(OC)c1OC	CYP2C9 inh 68
Cc1cc(C)c(C#N)c(SCSCc2ccccc2)n1	CYP2C9 inh 74, CYP2C19 inhib 99 (no result: Ecoli tolC)
CCSc1nnc(-c2cccs2)o1	none
CCOC(=O)/C=C1\SCC(=O)N1Cc1nnc(-c2ccccc2Br)o1	CYP2C9 inh 72, CYP2C19 inhib 76
COc1ccc(C(=O)CSc2nnc(-c3cccnc3)n2Cc2ccco2)cc1	CYP2C9 inh 57, CYP2C19 inhib 53
CCCC1C2CN(C(C)C)CC=C2C(C#N)=C(N)C1(C#N)C#N (stereo not given)	none
COC(=O)c1cccc(Oc2nc3c(c(=O)n(C)c(=O)n3C)n2C(C)C)c1	CYP2C9 inh 75
c1ccc(Nc2nc(-c3cccs3)cs2)nc1	Ecoli tolC 100 (no result: CYP2C9 inh, CYP2C9 act, CYP2C19 inhib, CYP2C19 activ)
Cc1ccc(S(=O)(=O)N2CCOCC2)cc1C(=O)NCc1ccc2c(c1)OCO2	none (no result: Ecoli tolC)
Nc1nc(-c2ccc3ccccc3c2)c(C2(O)C(=O)Nc3c(Br)cc(F)cc32)s1 (stereo not given)	CYP2C19 inhib 91.8 (no result: Ecoli tolC)
CC(C)Nc1nc(-c2ccccc2)nc(-n2ccnc2)n1	none
COC(=O)c1cc2ccc(OC)c(OC)c2c(=O)s1	CYP2C19 inhib 57
Cc1ccc(NC(=O)/C(=C\c2cccnc2)NC(=O)c2ccco2)cc1	none (no result: Ecoli tolC)
OCCN1CCN(c2ncnc3c2sc2nc(N4CCOCC4)c4c(c23)CCC4)CC1	CYP2C9 inh 79, CYP2C19 inhib 84
Cc1cc(O)cc(O)c1-c1onc(C(F)(F)F)c1-c1cscn1	CYP2C19 inhib 80
COc1ccc(Cc2c(O)nc(SC)n(C(C)=O)c2=O)cc1	CYP2C19 inhib 53
O=C1C2C3C=CC(C3)C2C(=O)N1c1n[nH]c(CCc2ccccc2)n1 (stereo not given)	none
CN(C)c1ccc(N=Cc2nc(-c3ccccc3)oc2O)cc1	CYP2C19 inhib 50.3
CCOc1ccc2[nH]c(=O)c(CN(CC3CCCN3CC)C(=O)NCc3ccccc3)cc2c1 (stereo not given)	none
O=C1C(=O)N(CCCn2ccnc2)C(c2cccnc2)/C1=C(/O)c1ccc(F)cc1 (stereo not given)	CYP2C9 inh 89.4 (no result: E coli WT exp)
CCCc1cc(=O)[nH]c(SCC(=O)Nc2ccccc2C#N)n1	none (no result: Ecoli tolC)
CCOc1ccccc1NC(=O)C(CC(C)C)NC(=O)C1CCCCC1 (stereo not given)	none (no result: Ecoli tolC)
COC(=O)c1ccc2c(=O)sc(N3CCC(C(N)=O)CC3)nc2c1	none
